In brackets after ≈: the same amount, converted by molar mass.
What was measured:
[1] = test system: Mycobacterium tuberculosis; assay: Antitubercular activity against Mycobacterium tuberculosis H37Rv ATCC 27294 at 7.8 ug/ml after 5 days by microplate alamar blue assay; assay type: functional
Procedure, shortened: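 Single-concentration primary screen at 7.8 µg/mL against M. tuberculosis H37Rv (ATCC-27294) by MABA, read as percent inhibition. Run in Middlebrook 7H9 broth, with BACTEC 12B medium also cited, at 37 °C for 5 days. Then 1:1 Alamar Blue/10% Tween 80 added and incubated 24 h. Colour read: blue = inhibition, pink = growth.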

[2] = test system: Mycobacterium tuberculosis; assay: Antitubercular activity against Mycobacterium tuberculosis H37Rv ATCC 27294 after 5 days by microplate alamar blue assay; assay type: functional; details: H37Rv ATCC 27294, 120 h
Procedure, shortened: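 Retest of compounds above 90% inhibition in the primary screen. Two-fold serial dilution on plate in Middlebrook 7H9 broth, in triplicate. Isoniazid as positive control. Plates sealed, 37 °C for 5 days. Then 1:1 Alamar Blue/10% Tween 80 added, 24 h more. Blue = inhibition, pink = growth. MIC taken as lowest inhibiting concentration.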

Staphylococcus aureus = assay: Antibacterial activity against Staphylococcus aureus after 24 hrs by broth microdilution method; assay type: functional
Procedure, shortened: (§1)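 Broth microdilution, 96-well. Inoculum from 24 h broth cultures adjusted to 0.5 McFarland. Compounds dissolved in DMSO at 1 mg/mL (stock), two-fold serial dilutions in tryptone broth (1000 to 3.9 μg/mL). Positive controls: tetracyclin for bacteria, nystatin for fungi. Incubated 37 °C, 24 h. Then 0.01% aqueous resazurin added for viability. MIC = lowest concentration inhibiting growth.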

Escherichia coli = assay: Antibacterial activity against Escherichia coli after 24 hrs by broth microdilution method; assay type: functional; procedure, shortened: as §1
Salmonella typhi = assay: Antibacterial activity against Salmonella typhi after 24 hrs by broth microdilution method; assay type: functional, Salmonella enterica subsp. enterica serovar Typhi; details: Salmonella enterica; procedure, shortened: as §1
Candida albicans = assay: Antifungal activity against Candida albicans after 24 hrs by broth microdilution method; assay type: functional; procedure, shortened: as §1

With Cn1c(=O)c2ncn(Cc3cc(=O)oc4ccc(C(C)(C)C)cc34)c2n(C)c1=O the Activity [1] was 96%, the MIC [2] was 0.48 µg/mL (≈ 1.22 µM) and the MIC (Staphylococcus aureus) was 7.8 µg/mL (≈ 19.8 µM). The MIC (Escherichia coli) was 3.9 µg/mL (≈ 9.89 µM), the MIC (Salmonella typhi) was 7.8 µg/mL (≈ 19.8 µM) and the MIC (Candida albicans) was 62.5 µg/mL (≈ 158 µM).
Cn1c(=O)c2ncn(Cc3cc(=O)oc4c3ccc3ccccc34)c2n(C)c1=O was tested, and the Activity [1] was 16%, the MIC (Staphylococcus aureus) was 15.6 µg/mL (≈ 40.2 µM) and the MIC (Escherichia coli) was 15.6 µg/mL (≈ 40.2 µM). The MIC (Salmonella typhi) was 62.5 µg/mL (≈ 161 µM) and the MIC (Candida albicans) was 62.5 µg/mL (≈ 161 µM).
In the case of Cc1cc(C)c2c(Cn3cnc4c(=O)n(C)c(=O)n(C)c43)cc(=O)oc2c1, the Activity [1] is reported as 94%, the MIC [2] is reported as 0.97 µg/mL (≈ 2.65 µM) and the MIC (Staphylococcus aureus) is reported as 15.6 µg/mL (≈ 42.6 µM). It also gave an MIC (Escherichia coli) of 125 µg/mL (≈ 341 µM), an MIC (Salmonella typhi) of 250 µg/mL (≈ 682 µM) and an MIC (Candida albicans) of 250 µg/mL (≈ 682 µM).
Compound Cc1ccc2c(Cn3cnc4c(=O)n(C)c(=O)n(C)c43)cc(=O)oc2c1 has an Activity [1] of 92%, an MIC [2] of 1.95 µg/mL (≈ 5.53 µM) and an MIC (Staphylococcus aureus) of 62.5 µg/mL (≈ 177 µM). The MIC (Escherichia coli) was 31.3 µg/mL (≈ 88.8 µM), the MIC (Salmonella typhi) was 125 µg/mL (≈ 355 µM) and the MIC (Candida albicans) was 31.3 µg/mL (≈ 88.8 µM).
Compound Cn1c(=O)c2ncn(Cc3cc(=O)oc4ccc5ccccc5c34)c2n(C)c1=O has an Activity [1] of 92%, an MIC [2] of 1.95 µg/mL (≈ 5.02 µM) and an MIC (Staphylococcus aureus) of 7.8 µg/mL (≈ 20.1 µM). For the same compound, the MIC (Escherichia coli) was 7.8 µg/mL (≈ 20.1 µM), the MIC (Salmonella typhi) was 15.6 µg/mL (≈ 40.2 µM) and the MIC (Candida albicans) was 62.5 µg/mL (≈ 161 µM).
In the case of Cn1c(=O)c2ncn(Cc3cc(=O)oc4ccc(Cl)cc34)c2n(C)c1=O, the Activity [1] is reported as 92%, the MIC [2] is reported as 3.9 µg/mL (≈ 10.5 µM) and the MIC (Staphylococcus aureus) is reported as 31.3 µg/mL (≈ 84 µM). For the same compound, the MIC (Escherichia coli) was 31.3 µg/mL (≈ 84 µM), the MIC (Salmonella typhi) was 62.5 µg/mL (≈ 168 µM) and the MIC (Candida albicans) was 125 µg/mL (≈ 335 µM).
Work on Cc1ccc2oc(=O)cc(Cn3cnc4c(=O)n(C)c(=O)n(C)c43)c2c1 yielded an Activity [1] of 96%, an MIC [2] of 0.12 µg/mL (≈ 0.341 µM) and an MIC (Staphylococcus aureus) of 3.9 µg/mL (≈ 11.1 µM). The MIC (Escherichia coli) was 3.9 µg/mL (≈ 11.1 µM), the MIC (Salmonella typhi) was 7.8 µg/mL (≈ 22.1 µM) and the MIC (Candida albicans) was 31.3 µg/mL (≈ 88.8 µM).
Compound Cn1c(=O)c2ncn(Cc3cc(=O)oc4cc(O)ccc34)c2n(C)c1=O has an Activity [1] of 15%, an MIC (Staphylococcus aureus) of 15.6 µg/mL (≈ 44 µM) and an MIC (Escherichia coli) of 125 µg/mL (≈ 353 µM). For the same compound, the MIC (Salmonella typhi) was 31.5 µg/mL (≈ 88.9 µM) and the MIC (Candida albicans) was 62.5 µg/mL (≈ 176 µM).
For Cn1c(=O)c2ncn(Cc3cc(=O)oc4ccc(Br)cc34)c2n(C)c1=O, the Activity [1] was 92%, the MIC [2] was 3.9 µg/mL (≈ 9.35 µM) and the MIC (Staphylococcus aureus) was 15.6 µg/mL (≈ 37.4 µM). For the same compound, the MIC (Escherichia coli) was 31.3 µg/mL (≈ 75 µM), the MIC (Salmonella typhi) was 31.3 µg/mL (≈ 75 µM) and the MIC (Candida albicans) was 125 µg/mL (≈ 300 µM).
Work on COc1ccc2oc(=O)cc(Cn3cnc4c(=O)n(C)c(=O)n(C)c43)c2c1 yielded an Activity [1] of 56%, an MIC (Staphylococcus aureus) of 7.8 µg/mL (≈ 21.2 µM) and an MIC (Escherichia coli) of 7.8 µg/mL (≈ 21.2 µM). For the same compound, the MIC (Salmonella typhi) was 7.8 µg/mL (≈ 21.2 µM) and the MIC (Candida albicans) was 31.3 µg/mL (≈ 85 µM).
C[C@@H]1[C@H](O)[C@@H](C)/C=C/C=C/C=C/C=C/C=C/C=C/C=C/[C@H](O[C@@H]2O[C@H](C)[C@@H](O)[C@H](N)[C@@H]2O)C[C@@H]2O[C@](O)(C[C@@H](O)C[C@@H](O)[C@H](O)CC[C@@H](O)C[C@@H](O)CC(=O)O[C@H]1C)C[C@H](O)[C@H]2C(=O)O [AMPHOTERICIN B] showed an MIC (Candida albicans) of 0.97 µg/mL (≈ 1.05 µM).
NNC(=O)c1ccncc1 [ISONIAZID] gave an Activity [1] of 100% and an MIC [2] of 0.06 µg/mL (≈ 0.438 µM).
CN(C)[C@@H]1C(O)=C(C(N)=O)C(=O)[C@@]2(O)C(O)=C3C(=O)c4c(O)cccc4[C@@](C)(O)[C@H]3C[C@@H]12 [TETRACYCLINE] was tested, and the MIC (Staphylococcus aureus) was 3.9 µg/mL (≈ 8.78 µM), the MIC (Escherichia coli) was 3.9 µg/mL (≈ 8.78 µM) and the MIC (Salmonella typhi) was 3.9 µg/mL (≈ 8.78 µM).
